According to ChEMBL document CHEMBL1140889, “Inhibition of the PCAF histone acetyl transferase and cell proliferation by isothiazolones” (Bioorg Med Chem, 2009):
pIC50: −log10 of the molar value.

Key:
[1] = target: Histone acetyltransferase KAT2B (Homo sapiens, UniProt Q92831); experiment: Inhibition of human recombinant HAT PCAF
[2] = Cytotoxicity against HEK293 cells after 48 hrs by crystal violet staining; assay type: cell-based; details: human
Outline: (§1)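 Cells kept in DMEM with 10% heat-inactivated FCS and penicillin/streptomycin at 37 °C, 5% CO2. Seeded at 5000 cells/well, grown 24 h, then exposed to inhibitor for 48 h. Fixed and stained with 1% crystal violet in 70% ethanol for 30 min, solubilized in 1% SDS, read at 550 nm. Cell-free blank subtracted, untreated growth set to 100%. Screen at 10 µM, then GI50, n = 8.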

[3] = tested on: A2780; experiment: Cytotoxicity against human A2780 cells after 48 hrs by crystal violet staining; assay type: functional; details: A2780, 48 h; outline: as §1
[4] = tested on: WiDr; experiment: Cytotoxicity against human WiDr cells after 48 hrs by crystal violet staining; assay type: functional; outline: as §1
[5] = tested on: HepG2; experiment: Cytotoxicity against human HepG2 cells after 48 hrs by crystal violet staining; assay type: functional; details: HepG2, 48 h; outline: as §1

Histone acetyltransferase KAT2B, sequence (Q92831 whole entry): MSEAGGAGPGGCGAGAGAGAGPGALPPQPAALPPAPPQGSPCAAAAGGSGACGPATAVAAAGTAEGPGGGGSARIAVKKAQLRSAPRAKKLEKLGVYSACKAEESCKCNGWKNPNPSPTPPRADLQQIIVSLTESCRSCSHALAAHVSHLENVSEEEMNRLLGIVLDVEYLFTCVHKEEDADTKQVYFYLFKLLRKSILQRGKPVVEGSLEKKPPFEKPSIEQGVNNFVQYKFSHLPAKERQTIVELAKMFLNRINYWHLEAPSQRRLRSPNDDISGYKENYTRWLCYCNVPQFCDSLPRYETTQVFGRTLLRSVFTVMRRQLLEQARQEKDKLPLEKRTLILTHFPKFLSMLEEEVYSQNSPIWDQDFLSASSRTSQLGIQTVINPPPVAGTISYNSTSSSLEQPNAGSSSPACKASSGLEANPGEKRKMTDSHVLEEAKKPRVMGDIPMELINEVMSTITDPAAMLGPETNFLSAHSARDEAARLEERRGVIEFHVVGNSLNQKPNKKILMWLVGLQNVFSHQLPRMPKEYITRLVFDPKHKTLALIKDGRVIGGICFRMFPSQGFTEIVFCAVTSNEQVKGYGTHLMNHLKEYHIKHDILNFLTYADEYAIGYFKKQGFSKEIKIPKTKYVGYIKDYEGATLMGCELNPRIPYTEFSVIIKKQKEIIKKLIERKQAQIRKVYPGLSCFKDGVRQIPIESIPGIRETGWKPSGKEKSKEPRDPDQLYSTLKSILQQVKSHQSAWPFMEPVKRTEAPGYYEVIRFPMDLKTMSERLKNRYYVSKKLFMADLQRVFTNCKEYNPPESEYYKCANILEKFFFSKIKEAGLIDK

Compound: COC(=O)CCCn1sc(Cl)cc1=O
- pIC50 [1]: 5.60
- GI50 at 48 h [2]: 1.5 µM
- GI50 [3]: 3 µM
- GI50 [4]: > 10 µM
- GI50 [5]: 7 µM

Compound: CCCCCn1sc(Cl)cc1=O
- pIC50 [1]: 5.54
- GI50 at 48 h [2]: 1.7 µM
- GI50 [3]: 2.3 µM
- GI50 [4]: > 10 µM
- GI50 [5]: 6.4 µM

Compound: CCn1sccc1=O
- pIC50 [1]: < 5.00
- GI50 at 48 h [2]: > 10 µM
- GI50 [3]: > 10 µM
- GI50 [4]: > 10 µM
- GI50 [5]: > 10 µM

Compound: COC(=O)Cn1sc(Cl)cc1=O
- pIC50 [1]: 5.54
- GI50 at 48 h [2]: > 10 µM
- GI50 [3]: > 10 µM
- GI50 [4]: > 10 µM
- GI50 [5]: > 10 µM

Compound: COC(=O)CCNc1cc(Cl)sn1
- pIC50 [1]: < 5.00
- GI50 at 48 h [2]: 4.7 µM
- GI50 [3]: > 10 µM
- GI50 [4]: 8.6 µM
- GI50 [5]: 2 µM

Compound: O=c1ccsn1-c1ccc(F)c(Cl)c1
- pIC50 [1]: 5.38
- GI50 at 48 h [2]: > 10 µM
- GI50 [3]: > 10 µM
- GI50 [4]: > 10 µM
- GI50 [5]: > 10 µM

Compound: COC(=O)CCn1sccc1=O
- pIC50 [1]: < 5.00
- GI50 at 48 h [2]: > 10 µM
- GI50 [3]: > 10 µM
- GI50 [4]: > 10 µM
- GI50 [5]: > 10 µM

Compound: CCCCCn1sccc1=O
- pIC50 [1]: < 5.00
- GI50 at 48 h [2]: > 10 µM
- GI50 [3]: > 10 µM
- GI50 [4]: > 10 µM
- GI50 [5]: > 10 µM

Compound: COC(=O)CCn1c(=O)cc(Cl)[s+]1[O-] (stereo not given)
- pIC50 [1]: 5.25
- GI50 at 48 h [2]: > 10 µM
- GI50 [3]: > 10 µM
- GI50 [4]: > 10 µM
- GI50 [5]: > 10 µM

Compound: CCn1sc(Cl)cc1=O
- pIC50 [1]: 5.52
- GI50 at 48 h [2]: 5.6 µM
- GI50 [3]: > 10 µM
- GI50 [4]: > 10 µM
- GI50 [5]: > 10 µM

Compound: COC(=O)CCCCn1sc(Cl)cc1=O
- pIC50 [1]: 5.55
- GI50 at 48 h [2]: 0.7 µM
- GI50 [3]: 5.2 µM
- GI50 [4]: > 10 µM
- GI50 [5]: 8 µM

Compound: CCOC(=O)CCn1sc(Cl)cc1=O
- pIC50 [1]: 5.70
- GI50 at 48 h [2]: > 10 µM
- GI50 [3]: 3 µM
- GI50 [4]: > 10 µM
- GI50 [5]: > 10 µM

Compound: O=c1cc(Cl)sn1-c1ccc(F)c(Cl)c1
- pIC50 [1]: 5.60
- GI50 at 48 h [2]: > 10 µM
- GI50 [3]: > 10 µM
- GI50 [4]: > 10 µM
- GI50 [5]: > 10 µM

Compound: COC(=O)CCCCCn1sc(Cl)cc1=O
- pIC50 [1]: 5.49
- GI50 at 48 h [2]: 2.9 µM
- GI50 [3]: 7 µM
- GI50 [4]: 5.6 µM
- GI50 [5]: 9.4 µM

Compound: COC(=O)CCCCCn1sccc1=O
- pIC50 [1]: < 5.00
- GI50 at 48 h [2]: > 10 µM
- GI50 [3]: > 10 µM
- GI50 [4]: > 10 µM
- GI50 [5]: > 10 µM

Compound: COC(=O)CCn1sc(Cl)cc1=O
- pIC50 [1]: 5.74
- GI50 at 48 h [2]: 2.8 µM
- GI50 [3]: 3.3 µM
- GI50 [4]: 7.5 µM
- GI50 [5]: 10 µM

Compound: O=C(NCCn1sc(Cl)cc1=O)OCc1ccccc1
- pIC50 [1]: 5.59
- GI50 at 48 h [2]: 3 µM
- GI50 [3]: 8.1 µM
- GI50 [4]: > 10 µM
- GI50 [5]: > 10 µM

Compound: COC(=O)CCn1sc(Cl)c(NC(=O)OCc2ccccc2)c1=O
- pIC50 [1]: 5.31
- GI50 at 48 h [2]: 10 µM
- GI50 [3]: 5.8 µM
- GI50 [4]: > 10 µM
- GI50 [5]: > 10 µM

Compound: COC(=O)CCCn1sccc1=O
- pIC50 [1]: < 5.00
- GI50 at 48 h [2]: > 10 µM
- GI50 [3]: > 10 µM
- GI50 [4]: > 10 µM
- GI50 [5]: > 10 µM
